Source: PubChem BioAssay (Broad Institute)
Shown are actives, neighbours in structure and some others; about 0.86% of the full set was active somewhere.
AF4-AF9 inh = blocks AF4 peptide binding to human AF9; P42568; AlphaScreen, biotin-AF4 peptide binding to FLAG-AF9; inhibition, % at 10 µM; 0.47% of 350,000 active;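 active = every replicate reaching a set inhibition limit, whatever the replicate mean, cut at about 25% in these data; inconclusive = mean inhibition reaches that limit but some replicates miss it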;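 also: 0% = plate neutral control median and 100% = total signal loss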
Target sequence (P42568 whole entry, looked up): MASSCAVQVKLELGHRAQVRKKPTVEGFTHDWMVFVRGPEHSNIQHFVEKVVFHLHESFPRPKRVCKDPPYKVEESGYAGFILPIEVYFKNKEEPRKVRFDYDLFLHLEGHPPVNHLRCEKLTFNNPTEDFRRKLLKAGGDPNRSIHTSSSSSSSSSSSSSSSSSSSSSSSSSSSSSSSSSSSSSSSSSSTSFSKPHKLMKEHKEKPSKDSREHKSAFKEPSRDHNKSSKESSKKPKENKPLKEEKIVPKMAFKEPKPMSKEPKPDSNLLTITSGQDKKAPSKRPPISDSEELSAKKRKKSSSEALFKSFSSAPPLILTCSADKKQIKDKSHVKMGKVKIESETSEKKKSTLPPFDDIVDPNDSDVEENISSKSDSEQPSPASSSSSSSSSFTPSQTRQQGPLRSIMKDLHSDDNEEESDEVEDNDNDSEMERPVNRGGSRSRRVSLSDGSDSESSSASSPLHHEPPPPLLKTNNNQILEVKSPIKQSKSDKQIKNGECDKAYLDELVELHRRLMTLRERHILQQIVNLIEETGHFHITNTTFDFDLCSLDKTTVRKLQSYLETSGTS
ERAP1 inh = blocks human ERAP1 aminopeptidase activity; recombinant ERAP1, Leu-AMC fluorescence, 60 min; inhibition, % at 10.7 µM; 0.15% of 340,000 active;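 active = mean replicate inhibition of at least 30%, or all replicates individually reaching that 30% level; inactive = mean below 30% and not every replicate reaching it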;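 also: 0% = neutral control wells and 100% = L-leucinethiol positive control wells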
S100A4 MyoIIA = inhibitors of human S100A4 binding to myosin IIA peptide; inhibition, % at 10.7 µM; 0.14% of 360,000 active; S100A4/TAMRA-MyoIIA peptide fluorescence polarization;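 active = mean inhibition of at least 70% across replicates, with every replicate also reaching that level; inconclusive = mean inhibition reaches 70% but some replicates fall short; inactive = mean inhibition below 70%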
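Material: S100A4 monomer protein / Buffer or medium: 50 mM HEPES pH 7.2, 10 mM CaCl2, 100 mM KCl / Times: 5 min incubation before reading / Benchmarks: neutral control DMSO, positive control TFP / Reagent: labelled myosin peptide probe, 5 nM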
Rtt109 Vps75 = inhibitors of Candida albicans Rtt109/Vps75 histone acetyltransferase | 0.16% of 330,000 active | inhibition, % at 34.9 µM | purified Rtt109/Vps75, ThioGlo CoA-SH fluorescence, 4 h | Q5AAJ8 | AID 540336;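 active = inhibition of at least 50% in every replicate; inconclusive = best replicate reaches 50% inhibition but some replicates fall short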
miR122 inh = blocks miR-122 activity in Huh7 sensor cells; Huh7 miR-122 Renilla luciferase sensor, 48 h; neutral wells = 0, positive control = 100; activation (reporter increase), % at 12.5 µM; 0.3% of 340,000 active;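 active = mean replicate activation score at least 90 and every replicate individually at or above 90; inconclusive = only one of the two criteria met; inactive = neither criterion met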;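 also: higher luciferase means less miR-122 activity so hits act as miR-122 inhibitors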
AlphaScreen intf = interferes with the AlphaScreen assay signal; AC50, µM (series often up to 12 µM), without a hit: top-dose activity change, negative = inhibition; 45% of 530 active; shares compounds with AF4-AF9 inh; AlphaScreen interference counter-screen, signal luminescence; cut-off not given, nearly all actives have AC50 up to about 14 µM
The depositor's hits bear a star; i = inactive; u = inconclusive; x = no result given; [ ] = remark or other dose.

SMILES	AF4-AF9 inh	ERAP1 inh	S100A4 MyoIIA	Rtt109 Vps75	miR122 inh	AlphaScreen intf
O=C(NCC[C@@H]1CC[C@H](NC(=O)c2ccc3c(c2)OCO3)[C@H](CO)O1)Nc1cc(F)ccc1F	5	0	3	x	12[16.7 µM]	x
COc1ccc(/C=C/C(=O)c2cc3c(cc2N)OCO3)cc1	38*	2	-5	0	18	-30%
C[C@H]1CN([C@@H](C)CO)C(=O)c2cc(N(C)C)ccc2O[C@@H]1CN(C)Cc1ccc(Cl)c(Cl)c1	29*	-1	-6	x	12[16.7 µM]	-31%
C[C@H]1CCCCO[C@H](CN(C)Cc2ccc(Cl)c(Cl)c2)[C@@H](C)CN([C@@H](C)CO)C(=O)c2cc(N(C)C)ccc2O1	63*	1	10	x	-3[16.7 µM]	13µM*
CC1Cc2ccccc2N1C(=O)COC(=O)c1ccc(N(C)C)cc1 (stereo unspecified)	-3	1	1	-11	x	x
Cc1noc(C)c1NC(=O)N[C@H]1CC[C@H](CCNC(=O)C2CCCC2)O[C@H]1CO	-3	1	-10	x	-4[16.7 µM]	x
Oc1c(C(c2ccc(Cl)cc2)N2CCCC2)cc(Cl)c2cccnc12 (stereo unspecified)	56*	-3	-3	3	x	-44%
Cc1nn(-c2ccccc2)c(Cl)c1/C=C1\C(=O)N(C)C(=S)N1C	40*	3	-4	3	x	-24%
CCCNC(=O)N1CC2(CCN(Cc3cccc(OC)c3)CC2)c2c([nH]c3cc(OC)ccc23)[C@H]1CO	9	x	x	x	x	x
O=C(NC1CCCCC1)C(c1cccnc1)N(C(=O)CCl)c1cccc(Cl)c1 (stereo unspecified)	39*	7	5	34	-3	-21%
O=[N+]([O-])c1cc(CN2CCCC2)ccc1Sc1ccc(Cl)cc1	34*	7	-4	4	x	-32%
CCC1(CC)NC(=O)N(CC(=O)OCC(=O)c2ccccc2OC)C1=O	-1	-3	0	9	x	x
O=C(N[C@@H]1CC[C@@H](CCn2cc(C3CC3)nn2)O[C@H]1CO)c1cccnc1	0	0	-26	x	0[16.7 µM]	x
CC[n+]1c(/C=C/c2ccc(N(C)C)cc2)ccc2ccccc21	50*	7	-23	13	x	5.8µM*
CC1NC(=O)NC1CCCCCC(=O)Nc1ccc(F)cc1 (stereo unspecified)	93*	-1	-2	-4	x	0.68µM*
C[C@@H]1CN([C@@H](C)CO)C(=O)c2cccc(NC(=O)C3CCCCC3)c2O[C@H]1CN(C)S(C)(=O)=O	0	4	-1	x	-8[16.7 µM]	x
CCOC(=O)C1CCN(c2nc(C)cc(C)c2C#N)CC1	-2	-2	-6	1	x	x
COc1cc(N(C)C)ccc1C=c1c2ccccc2n2c1cc(-c1ccccc1)[n+]2C	84*	40*	u	-1	-7	2.1µM*
CC(=O)OCCNc1cc(N2CCN(C)CC2)c2noc3c2c1C(=O)c1ccccc1-3	86*	1	-58	0	-9	8.6µM*
Cn1c(C(=O)N2CCN(C(=O)c3ccco3)CC2)cc2c(=O)n3ccccc3nc21	x	x	x	i	3	x
CC(=O)c1c(C)[nH]c(C(=O)NCc2ccccc2Cl)c1C	x	x	x	2	89	x
O=C(Nc1ccc2c(c1)OCO2)N[C@H]1CC[C@H](CCNC(=O)C2CCCC2)O[C@H]1CO	2	0	-20	x	3[16.7 µM]	x
CN(C)c1ccc(NC2=C(Cl)C(=O)c3ccccc3C2=O)cc1	64*	6	-1	0	x	1.9µM*
COc1ccc(N2CCN(CCCNC(=O)C(=O)c3c(C)n(C)c4ccccc34)CC2)cc1	37*	1	-3	16	-3	-20%
CC(C)N1C(=O)/C(=C\c2nc3ccccc3c(=O)[nH]2)c2ccccc21	26*	2	-9	6	x	-22%
SMILES	AF4-AF9 inh	ERAP1 inh	S100A4 MyoIIA	Rtt109 Vps75	miR122 inh	AlphaScreen intf
Cc1cc(C(=O)N/N=C/c2c(CO)cnc(C)c2O)c2ccccc2n1	1	6	17	9	-9	x
C[C@@H]1CN([C@H](C)CO)C(=O)Cc2cc(N(C)C)ccc2O[C@@H]1CN(C)Cc1ccc(Cl)c(Cl)c1	31*	1	-7	x	4[16.7 µM]	-27%
CCC(=O)NC(c1ccc(N(C)C)cc1)c1c(O)ccc2ccccc12 (stereo unspecified)	24	2	-4	1	-5	-17%
Cc1[nH]n(-c2ccccc2)c(=O)c1N=Nc1c(O)cc(S(=O)(=O)N(C)C)c2ccccc12	50*	x	1	-22	0	9%
O=c1c2ccccc2nc(/C=C/c2cccnc2)n1Cc1ccccc1	39*	1	-13	3	x	-20%
C[C@H](CO)N1C[C@H](C)[C@H](CN(C)S(=O)(=O)c2ccccc2)OCCCC[C@H](C)Oc2ccc(NC(=O)Nc3ccc(F)cc3)cc2C1=O	0	2	6	x	-18[16.7 µM]	x
O=C(c1cccnc1)N1CC(=O)N2[C@H](CO)[C@@H](c3ccc(-c4ccc(F)cc4)cc3)[C@H]2C1	15	-2	-13	x	x	x
CN1c2ccc(C3=CCCCC3)cc2[C@@H]2[C@@H](CCN2C(=O)C2CC2)[C@@H]1CO	u	-5	2	x	x	x
O=C(C[C@H]1CC[C@H]2[C@@H](COC[C@H](O)CN2C(=O)Cc2ccccc2)O1)NC1CCC1	0	-5	-19	x	2[16.7 µM]	x
CN1CCN(C(c2ccc(C(F)(F)F)cc2)c2ccc3cccnc3c2O)CC1 (stereo unspecified)	85*	3	-21	x	x	2.4µM*
Nc1ccc2[nH]ncc2c1	45*	-1	6	7	3	-17%
O=C(COc1ncnc2ccccc12)Nc1cccc(S(=O)(=O)N2CCOCC2)c1	x	x	x	-2	-10	x
C(=C\c1ccncc1)/c1ccncc1	21	x	-4	-18	x	-19%
COc1ccc(N2CCN(C(=O)c3nc4nc(C)cc(C)n4n3)CC2)cc1	0	-3	-6	-9	-6	x
CN1CCN(CCCNc2nc3ccccc3c3nc(-c4ccccc4)nn23)CC1	19	-3	8	3	-3	x
